Source: ChEMBL document CHEMBL3425450, “Neuroactive Steroids. 1. Positive Allosteric Modulators of the (γ-Aminobutyric Acid)A Receptor: Structure-Activity Relationships of Heterocyclic Substitution at C-21” (J Med Chem, 2015)
Converted amounts (≈) assume the structure as drawn.

Legend:
[1] = Clearance in human liver microsomes at 10 uM after 60 mins by HPLC-MS/MS analysis; type: ADME
[2] = Clearance in rat liver microsomes at 10 uM after 60 mins by HPLC-MS/MS analysis; type: ADME
[3] = Clearance in mouse liver microsomes at 10 uM after 60 mins by HPLC-MS/MS analysis; type: ADME
[4] = Clearance in Sprague-Dawley rat at 5 mg/kg, iv and 20 mg/kg, po by LC-MS/MS analysis; type: ADME, organism-based; details: in vivo
How it was run: (§1)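 Rats were dosed i.v. at 5 mpk and orally at 20 mpk. Clearance and oral bioavailability were calculated from mean plasma concentrations of 2 rats.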

[5] = Oral bioavailability in Sprague-Dawley rat at 20 mg/kg by LC-MS/MS analysis; type: ADME, organism-based; details: in vivo; how it was run: as §1
[6] = Ratio of drug level in brain to plasma in Sprague-Dawley rat at 5 mg/kg, iv after 30 mins by LC-MS/MS analysis; type: ADME, organism-based; parameters: dose 5 mg/kg, route intravenous; details: read-out: BPR
How it was run: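 Brain and plasma were sampled at a single point 30 min after the i.v. 5 mpk dose. The ratio was calculated from mean concentrations of 2 rats.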

[7] = Retention time of the compound by LC-MS analysis; type: physicochemical
How it was run: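 Eluents were water and acetonitrile, each with TFA, run as a 5 to 95% acetonitrile gradient over 1.5 min at 1.5 mL/min. Capillary voltage was 3.5 kV and fragmentor voltage 50 V.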

[8] = biological target: GABA-A receptor; agonist GABA site; assay: Positive allosteric modulation of recombinant alpha4beta3delta GABAA receptor (unknown origin) expressed in CHO cells assessed as potentiation of GABA-induced channel current treated for 30 s prior to GABA stimulation for 2s by manual patch assay; type: cell-based, Homo sapiens
[9] = biological target: GABA-A receptor; anion channel; assay: Displacement of [3H]TBPS from GABAA receptor in Sprague-Dawley rat brain cortical membrane after 90 mins by liquid scintillation spectrometry
[10] = biological target: GABA-A receptor; agonist GABA site; assay: Positive allosteric modulation of recombinant alpha1beta2gamma2 GABAA receptor (unknown origin) expressed in LTK cells assessed as potentiation of GABA-induced channel current treated for 30 s prior to GABA stimulation for 2s by Q-patch assay; type: cell-based, Homo sapiens
[11] = biological target: GABA-A receptor; alpha-1/beta-2/gamma-2 (Homo sapiens) (UniProt P14867+P47870+P18507); assay: Selectivity ratio of EC50 for recombinant alpha1beta2gamma2 GABAA receptor (unknown origin) expressed in LTK cells to EC50 for recombinant alpha4beta3delta GABAA receptor (unknown origin) expressed in CHO cells; type: cell-based
[12] = Lipophilicity, log D of the compound at 20 uM at pH 7.4 by HPLC-MS/MS analysis; type: physicochemical; details: buffer
[13] = Aqueous solubility of the compound at pH 7.4 by HPLC-MS/MS analysis; type: physicochemical; details: buffer

Row | SMILES | CLhep predicted at 10 µM [1] [mL/min/kg] | CLhep predicted at 10 µM [2] [mL/min/kg] | CLhep predicted at 10 µM [3] [mL/min/kg] | clearance [4] [mL/min/kg] | bioavailability [5] [%] | Kp at 0.5 h [6] | Retention_time [7] [min] | EC50 [8] [nM] | IC50 [9] [nM] | EC50 [10] [nM] | Ratio EC50 [11] | logD at 20 µM [12] | solubility [13] [µM]
1 | C[C@@]1(O)CC[C@H]2[C@H](CC[C@@H]3[C@@H]2CC[C@]2(C)[C@@H](C(=O)Cn4cc5ncccc5n4)CC[C@@H]32)C1 | 4.5 | 55.7 | 60 | 73.3 | 1.5 | 1.3 | 0.81 | 343 | 6 | > 3000 | > 8 | 4.7 | 12.4 (≈ 5.4 µg/mL)
2 | C[C@@]1(O)CC[C@H]2[C@H](CC[C@@H]3[C@@H]2CC[C@]2(C)[C@@H](C(=O)Cn4cc5ccncc5n4)CC[C@@H]32)C1 | 4.5 | 55.7 | 33.8 | 58.3 | 40 | 2.1 | 0.75 | 178 | 16 | > 3000 | > 17 | 4.7 | 1.2 (≈ 0.523 µg/mL)
